# Results of several laboratories.
# Each line is one published result; the experiments were not run side by side.
# Target: Cyclin-dependent kinase-like 2 (CDKL2, Homo sapiens, UniProt Q92772)
# Residues used in one study (Q92772 1-493): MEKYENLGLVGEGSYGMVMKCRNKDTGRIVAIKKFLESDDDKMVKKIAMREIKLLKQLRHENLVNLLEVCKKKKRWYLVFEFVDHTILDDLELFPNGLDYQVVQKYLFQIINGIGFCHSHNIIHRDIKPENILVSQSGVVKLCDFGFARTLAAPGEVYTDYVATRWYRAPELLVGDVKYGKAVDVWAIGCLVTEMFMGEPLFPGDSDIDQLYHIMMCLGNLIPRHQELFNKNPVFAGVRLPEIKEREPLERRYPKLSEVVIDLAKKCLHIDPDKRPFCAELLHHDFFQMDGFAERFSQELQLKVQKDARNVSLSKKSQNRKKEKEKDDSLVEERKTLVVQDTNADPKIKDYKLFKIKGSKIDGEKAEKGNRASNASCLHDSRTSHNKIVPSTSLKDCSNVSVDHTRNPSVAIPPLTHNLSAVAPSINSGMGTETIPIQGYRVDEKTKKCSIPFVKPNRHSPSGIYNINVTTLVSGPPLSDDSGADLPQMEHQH
SMILES,test,setting,remaining binding
c1cnn2ncc(-c3ccnc(N4CCC45COC5)n3)c2c1,binding,1 µM,91%
O=C(NCCCN1CCOCC1)c1ccc(Nc2ncc(Cl)c(-c3ccc(Cl)s3)n2)cc1,"binding, competition with immobilised ligand",1 µM,19%
Nc1ncc2c(n1)-c1c([nH]c3ccc(C#CC4CC4)cc13)CCCC2,"binding, competition with immobilised ligand",1 µM,96%
c1cncc(-c2cccc(Nc3nccc(NC4CCCCC4)n3)c2)c1,"binding, competition with immobilised ligand",10 µM,64%
O=C(Nc1cccnn1)N1CC(C/C=C/c2cncc(Oc3ccc(C(F)(F)F)cn3)n2)C1,"cell-free assay, competition with immobilised ligand",1 µM,100%
O=C(NCCCN1CCOCC1)c1ccc(Nc2nccc(-c3cc4ccccc4s3)n2)cc1,"binding, competition with immobilised ligand",1 µM,7.3%
Cc1nc(Cc2cccc(C(F)(F)F)c2)sc1-c1ccc(C(N)=O)nc1,"binding, competition with immobilised ligand",1 µM,92%
C[C@@H]1CCN(c2nccc(-c3cnn4ncccc34)n2)C1,binding,1 µM,99%
CNC(=O)[C@@H]1CC[C@@H](n2c(-c3ccc4cnccc4c3)nc3ccc(C(=O)NCc4cccc(C(N)=O)c4)cc32)C1,"binding, competition with immobilised ligand",1 µM,100%
CC1CCCN1c1nccc(-c2cnn3ncccc23)n1 (stereo not shown),binding,1 µM,100%
CO[C@@H](C)c1c(Nc2ccc([C@@H](N(C)C(=O)C3CCS(=O)(=O)CC3)C(F)(F)F)cc2)cnc2cc(Cl)nn12,"cell-free assay, competition with immobilised ligand",1 µM,88%
C=CC(=O)N1CCC(C(=O)NCC(=O)N2CCN(c3nc(-c4cnc(N)nc4C(F)F)nc(N4CCOCC4)n3)CC2)CC1,"binding, competition with immobilised ligand",1 µM,100%
CN(C)c1nccc(-c2cnn3ncccc23)n1,binding,1 µM,100%
CS(=O)(=O)N1CCCC(NC(=O)[C@H](CCC2CCCCC2)NC(=O)c2ccc(CNc3ncnc4c3nnn4-c3ccccc3)cc2)C1 (stereo partly shown),"cell-free assay, competition with immobilised ligand",0.1 µM,100%
N[C@H]1CCN(c2nccc(-c3cnn4ncccc34)n2)C1,binding,1 µM,99%
CN(C)C(=O)Cn1cc(-c2nc(C3(c4ccc(-c5cnc(N)nc5)cc4)CC3)no2)cn1,"cell-free assay, competition with immobilised ligand",1 µM,100%
O=C(NCC1CCOCC1)c1n[nH]cc1NC(=O)c1c(F)cccc1F,"binding, competition with immobilised ligand",1 µM,93%
CN(CCCC(F)(F)F)c1nccc(-c2cnn3ncccc23)n1,binding,1 µM,100%
CN(c1ccnc(CNc2nc(Nc3ccc4c(c3)CC(=O)N4)ncc2C(F)(F)F)n1)S(C)(=O)=O,"cell-free assay, competition with immobilised ligand",1 µM,84%
COc1cnc(Nc2cccc(S(N)(=O)=O)c2)nc1N1CCN(c2ccccc2)CC1,"binding, competition with immobilised ligand",1 µM,100%
O=C(c1ccc(Nc2ncc(Cl)c(-c3cc4ccccc4s3)n2)cc1)N1CCC(N2CCCC2)CC1,"binding, competition with immobilised ligand",1 µM,2.4%
CS(=O)(=O)N1CCCC(NC(=O)[C@H](CCC2CCCCC2)NC(=O)c2ccc(CNC(=O)c3cnc4ccccn34)cc2)C1 (stereo partly shown),"cell-free assay, competition with immobilised ligand",0.1 µM,85%
